From ChEMBL document CHEMBL1132135, “Potent, orally absorbed glucagon receptor antagonists” (Bioorg Med Chem Lett, 1999)

Experiments:
Glucagon receptor [1] = target: T1, Glucagon receptor (Mus musculus, UniProt Q61606); assay: Binding affinity towards glucagon receptor determined by reduction in binding of [125I]glucagon to the murine glucagon receptor (GGR) expressed on CHO cells in absence of Mg+2; format: cell-based
[2] = target: Glucagon receptor (Mus musculus) (UniProt Q61606); assay: Binding affinity towards glucagon receptor determined by reduction in binding of 125 I-glucagon to the murine glucagon receptor (mGLUR) expressed on CHO cells in presence of Mg+2 at 3 uM; format: cell-based
Glucagon receptor [3] = target: T2, Glucagon receptor (Homo sapiens, UniProt P47871); assay: biochemical; format: cell-based, CHO
Glucagon receptor [4] = target: T2, Glucagon receptor; assay: Binding affinity towards glucagon receptor determined by reduction in binding of [125I]glucagon to the human glucagon receptor (GGR) expressed on CHO cells in presence of Mg+2; format: cell-based
Method in brief: (§1)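 Radioligand binding to the glucagon receptor was run with 5 mM Mg2+ added, described as a physiological concentration.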

[5] = target: Mitogen-activated protein kinase 14 (Homo sapiens, UniProt Q16539); assay: Inhibitory activity against p38-alpha kinase
[6] = Selectivity ratio between the binding value of human glucagon receptor (GGR) with Mg+2 and the value of p38 kinase
[7] = target: Glucagon receptor (Mus musculus) (UniProt Q61606); assay: (§2) Binding affinity towards glucagon receptor determined by reduction in binding of 125 I-glucagon to the murine glucagon receptor (mGLUR) expressed on CHO cells in presence of Mg+2 at 1 uM; format: cell-based
Glucagon receptor [8] = target: T1, Glucagon receptor; assay: as §2; format: cell-based
Glucagon receptor [9] = target: T2, Glucagon receptor; assay: Binding affinity towards glucagon receptor determined by reduction in binding of 125 I-glucagon to the human glucagon receptor (hGLUR) expressed on CHO cells in absence of Mg+2 at 2 uM; format: cell-based
[10] = Inhibition of p38 kinase at 2 uM
Glucagon receptor [11] = target: T1, Glucagon receptor; assay: (§3) Binding affinity towards glucagon receptor determined by reduction in binding of 125 I-glucagon to the murine glucagon receptor (mGLUR) expressed on CHO cells in presence of Mg+2; format: cell-based
Method in brief: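 Mg2+ added at 5 mM, a physiological level, to the binding medium. IC50 reported in µM, with the number of determinations noted; where no IC50 was reached, percent inhibition is given at a single tested concentration.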

[12] = target: Glucagon receptor (Mus musculus) (UniProt Q61606); assay: as §3; format: cell-based; details: concentration not given here; method in brief: as §1
[13] = Inhibition of p38 kinase; details: concentration not given here
[14] = Inhibition of p38 kinase at 1 uM
Glucagon receptor [15] = target: T1, Glucagon receptor; assay: Binding affinity towards glucagon receptor determined by reduction in binding of 125 I-glucagon to the murine glucagon receptor (mGLUR) expressed on CHO cells in presence of Mg+2 at 3 uM
[16] = Inhibition of p38 kinase at 10 uM
[17] = Inhibition of p38 kinase at 40 uM
[18] = Inhibition of p38 kinase at 5 uM

Mitogen-activated protein kinase 14, sequence (Q16539 whole entry): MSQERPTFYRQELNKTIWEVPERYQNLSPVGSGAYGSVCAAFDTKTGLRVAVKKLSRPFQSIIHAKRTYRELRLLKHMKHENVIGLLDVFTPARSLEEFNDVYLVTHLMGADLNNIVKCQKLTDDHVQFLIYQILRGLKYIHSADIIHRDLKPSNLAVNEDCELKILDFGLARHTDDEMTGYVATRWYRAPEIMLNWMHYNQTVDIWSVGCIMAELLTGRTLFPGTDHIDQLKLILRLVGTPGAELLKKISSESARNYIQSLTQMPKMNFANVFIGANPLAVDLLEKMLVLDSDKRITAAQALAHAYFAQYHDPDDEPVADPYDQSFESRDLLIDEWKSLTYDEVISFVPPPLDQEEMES
T2 sequence (P47871 whole entry): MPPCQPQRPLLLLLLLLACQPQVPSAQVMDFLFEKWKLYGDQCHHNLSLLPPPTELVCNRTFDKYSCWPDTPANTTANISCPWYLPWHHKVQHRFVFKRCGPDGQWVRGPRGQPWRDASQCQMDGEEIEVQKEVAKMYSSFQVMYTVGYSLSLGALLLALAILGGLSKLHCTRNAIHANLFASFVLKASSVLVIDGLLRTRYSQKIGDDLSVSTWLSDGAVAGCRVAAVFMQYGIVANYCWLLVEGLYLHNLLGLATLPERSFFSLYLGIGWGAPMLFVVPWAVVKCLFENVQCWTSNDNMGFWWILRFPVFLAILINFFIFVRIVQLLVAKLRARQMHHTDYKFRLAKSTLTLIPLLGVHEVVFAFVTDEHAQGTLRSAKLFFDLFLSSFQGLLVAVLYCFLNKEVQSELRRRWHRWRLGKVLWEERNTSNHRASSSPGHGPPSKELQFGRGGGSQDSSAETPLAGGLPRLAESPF
Glucagon receptor (Mus musculus), sequence (Q61606 whole entry): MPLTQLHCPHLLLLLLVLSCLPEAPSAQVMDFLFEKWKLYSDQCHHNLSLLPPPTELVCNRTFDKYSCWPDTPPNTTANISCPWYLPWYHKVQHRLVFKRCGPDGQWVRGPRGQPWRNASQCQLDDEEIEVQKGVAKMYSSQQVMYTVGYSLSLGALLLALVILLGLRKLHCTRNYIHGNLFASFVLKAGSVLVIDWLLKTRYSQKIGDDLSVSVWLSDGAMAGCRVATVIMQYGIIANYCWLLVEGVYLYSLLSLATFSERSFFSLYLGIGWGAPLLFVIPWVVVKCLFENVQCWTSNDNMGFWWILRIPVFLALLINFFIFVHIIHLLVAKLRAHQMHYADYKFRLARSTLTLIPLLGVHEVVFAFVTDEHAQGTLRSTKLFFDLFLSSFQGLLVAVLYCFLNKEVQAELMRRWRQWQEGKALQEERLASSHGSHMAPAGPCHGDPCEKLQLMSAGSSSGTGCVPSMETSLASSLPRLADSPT
T1 sequence (Q61606 whole entry): as above

Compound | IC50 (Glucagon receptor [1]) [nM] | IC50 (Glucagon receptor [3]) [nM] | IC50 (Glucagon receptor [4]) [nM] | IC50 [5] [nM] | Ratio [6] | also measured
C=CCOc1ccccc1-c1cc(-c2ccc(Cl)cc2)[nH]c1-c1ccncc1 | 270 | 17 | 260 | 4740 | 0.05 | inhibition [2]: 50%
COc1ccc(-c2cc(-c3ccc(Cl)cc3)[nH]c2-c2ccncc2)cc1 | 240 | 100 | 1600 | 1150 | 1.4 | inhibition [7]: 16%
Fc1ccc(-c2cc(-c3ccc(F)cc3)c(-c3ccncc3)[nH]2)cc1 | 430 | 90 | 350 | 340 | 1 | Inhibition (Glucagon receptor [8]): 7%
Fc1ccc(-c2cc(-c3ccc(Cl)cc3)[nH]c2-c2ccncc2)cc1 | 200 | 80 | 800 | 1400 | 0.57 | inhibition [7]: 43%
CSc1ccc(-c2cc(-c3ccc(F)cc3)c(-c3ccncc3)[nH]2)cc1 | – | 290 | – | 1230 | – | –
C[S+]([O-])c1ccc(-c2nc(-c3ccc(F)cc3)c(-c3ccncc3)[nH]2)cc1 (stereo not given) [SB-203580] | – | – | – | – | – | inhibition (Glucagon receptor [9]): 18%; IC50 [10]: 37 nM
CCCCCCOc1ccccc1-c1cc(-c2ccc(Cl)cc2)[nH]c1-c1ccncc1 | 340 | 40 | 500 | 2680 | 0.18 | inhibition [7]: 22%
Nc1ccc(-c2cc(-c3ccc(F)cc3)c(-c3ccncc3)[nH]2)cc1 | – | 1400 | – | 190 | – | –
CC(C)Oc1ccccc1-c1cc(-c2ccc(Cl)cc2)[nH]c1-c1ccncc1 | 700 | 30 | 910 | 5540 | 0.16 | IC50 (Glucagon receptor [11]): > 1000 nM
CC(C)COc1ccccc1-c1cc(-c2ccc(Cl)cc2)[nH]c1-c1ccncc1 | 150 | 3 | 200 | 3760 | 0.05 | inhibition [12]: 17%
Clc1ccc(-c2cc(-c3ccc(Br)cc3)c(-c3ccncc3)[nH]2)cc1 | – | 140 | 2300 | 300 | 7.6 | –
O=C(O)c1ccc(-c2cc(-c3ccc(F)cc3)c(-c3ccncc3)[nH]2)cc1 | – | > 3000 | – | 90 | – | –
Clc1ccc(-c2cc(C3CCCCC3)c(-c3ccncc3)[nH]2)cc1 | 60 | 100 | > 3000 | > 10000 | – | IC50 (Glucagon receptor [11]): > 3000 nM
CCCOc1cccc(OCCC)c1-c1cc(-c2ccc(Cl)cc2)[nH]c1-c1ccncc1 | 670 | 40 | 290 | – | – | IC50 (Glucagon receptor [11]): > 3000 nM; inhibition [13]: 5%
CCCOc1cc(Br)ccc1-c1cc(-c2ccc(Cl)cc2)[nH]c1-c1ccncc1 | 49 | 4 | 130 | – | – | IC50 (Glucagon receptor [11]): 830 nM
CC(C)(C)c1ccc(-c2cc(-c3ccc(F)cc3)c(-c3ccncc3)[nH]2)cc1 | – | 850 | – | > 10000 | – | –
O=C(NCc1ccccc1)c1cc(-c2ccc(Cl)cc2)[nH]c1-c1ccncc1 | – | > 3000 | – | – | – | inhibition [14]: 0%
Clc1ccc(-c2cc(-c3ccccc3)c(-c3ccncc3)[nH]2)cc1 | – | 60 | 380 | 210 | 1.8 | –
Cc1cc(-c2ccc(F)cc2)c(-c2ccncc2)[nH]1 | – | > 3000 | – | 320 | > 9 | –
CN1CCC(c2cc(-c3ccc(F)cc3)c(-c3ccncc3)[nH]2)CC1 | – | – | – | 20 | > 130 | inhibition (Glucagon receptor [9]): 7%
C[S+]([O-])c1ccc(-c2cc(-c3ccc(F)cc3)c(-c3ccncc3)[nH]2)cc1 (stereo not given) | – | 1100 | – | 670 | – | –
Clc1ccc(-c2cc(-c3ccccc3Br)c(-c3ccncc3)[nH]2)cc1 | – | 26 | 2300 | 1000 | 2.3 | –
Clc1ccc(-c2ccc(-c3ccncc3)[nH]2)cc1 | 700 | 140 | > 3000 | > 10000 | – | IC50 (Glucagon receptor [11]): > 3000 nM
CCCOc1ccccc1-c1cc(-c2ccc(Cl)cc2)[nH]c1-c1ccncc1 | 30 | 8 | 140 | 2840 | 0.05 | IC50 (Glucagon receptor [11]): 700 nM

Compound | IC50 (Glucagon receptor [1]) [nM] | IC50 (Glucagon receptor [3]) [nM] | IC50 (Glucagon receptor [4]) [nM] | IC50 [5] [nM] | Ratio [6] | also measured
N#Cc1ccc(-c2cc(-c3ccc(F)cc3)c(-c3ccncc3)[nH]2)cc1 | 230 | 140 | 4900 | 50 | 102 | inhibition [2]: 42%
O=[N+]([O-])c1ccc(-c2cc(-c3ccc(F)cc3)c(-c3ccncc3)[nH]2)cc1 | – | 360 | – | 50 | – | –
Cc1ccc(-c2cc(-c3ccc(F)cc3)c(-c3ccncc3)[nH]2)cc1 | – | 250 | 2200 | 1690 | 1.3 | –
Fc1ccc(-c2cc(C3CCCCC3)[nH]c2-c2ccncc2)cc1 | > 1000 | 90 | 490 | 180 | 2.7 | IC50 (Glucagon receptor [11]): > 1000 nM
CCOc1ccccc1-c1cc(-c2ccc(Cl)cc2)[nH]c1-c1ccncc1 | 340 | 40 | 500 | 14200 | 0.03 | inhibition [12]: 22%
C[S+]([O-])c1ccc(-c2cc(-c3ccncc3)c(-c3ccc(F)cc3)[nH]2)cc1 (stereo not given) | – | – | – | 5.3 | – | inhibition (Glucagon receptor [9]): 31%
COc1ccc(-c2cc(-c3ccc(F)cc3)c(-c3ccncc3)[nH]2)cc1 | – | 590 | – | 2800 | – | –
Clc1ccc(-c2cc(-c3ccc(Cl)cc3)c(-c3ccncc3)[nH]2)cc1 | 220 | 190 | 810 | 160 | 5 | Inhibition (Glucagon receptor [15]): 42%
Fc1ccc(-c2cc(-c3ccccc3)[nH]c2-c2ccncc2)cc1 | 2700 | 390 | – | 800 | – | –
CCCCOc1ccccc1-c1cc(-c2ccc(Cl)cc2)[nH]c1-c1ccncc1 | 80 | 10 | 180 | – | – | IC50 (Glucagon receptor [11]): 1200 nM; inhibition [14]: 16%
CCOC(=O)c1ccc(-c2cc(-c3ccc(F)cc3)c(-c3ccncc3)[nH]2)cc1 | – | 850 | – | 260 | – | –
CCCOc1ccc(Cl)cc1-c1cc(-c2ccc(Cl)cc2)[nH]c1-c1ccncc1 | 50 | 6 | 170 | – | – | IC50 (Glucagon receptor [11]): 1000 nM; inhibition [16]: 31%
Fc1ccc(-c2cc[nH]c2-c2ccncc2)cc1 | – | > 3000 | > 3000 | 160 | > 18 | –
CC(C)c1cc(-c2ccc(Cl)cc2)[nH]c1-c1ccncc1 | 60 | 32 | 110 | > 10000 | – | IC50 (Glucagon receptor [11]): > 3000 nM
Fc1ccc(-c2cc(-c3ccc(Cl)cc3Cl)[nH]c2-c2ccncc2)cc1 | 340 | 40 | 950 | 420 | 2.2 | inhibition [7]: 13%
O=C(O)c1cc(-c2ccc(Cl)cc2)[nH]c1-c1ccncc1 | – | > 3000 | – | > 1000 | – | –
O=C(OCc1ccccc1)c1cc(-c2ccc(Cl)cc2)[nH]c1-c1ccncc1 | 800 | 60 | 1300 | – | – | inhibition [7]: 8%; inhibition [17]: 69%
CSc1ccc(-c2cc(-c3ccncc3)c(-c3ccc(F)cc3)[nH]2)cc1 | – | – | – | 44 | – | inhibition (Glucagon receptor [9]): 0%
COc1cccc(-c2cc(-c3ccc(Cl)cc3)[nH]c2-c2ccncc2)c1 | – | 60 | 450 | 420 | 1.1 | –
CCCNc1ccccc1-c1cc(-c2ccc(Cl)cc2)[nH]c1-c1ccncc1 | 440 | 20 | 270 | – | – | IC50 (Glucagon receptor [11]): > 3000 nM; inhibition [18]: 52%
CCOC(=O)c1cc(-c2ccc(Cl)cc2)[nH]c1-c1ccncc1 | 500 | 90 | 400 | > 1000 | – | IC50 (Glucagon receptor [11]): > 3000 nM
COc1ccccc1-c1cc(-c2ccc(Cl)cc2)[nH]c1-c1ccncc1 | 400 | 70 | 500 | 2650 | 0.18 | inhibition [12]: 6%
CCc1ccc(-c2cc(-c3ccc(F)cc3)c(-c3ccncc3)[nH]2)cc1 | – | 370 | – | 1360 | – | –
Fc1ccc(-c2cc(-c3cccc(Cl)c3)[nH]c2-c2ccncc2)cc1 | 460 | 40 | 990 | 420 | 2.3 | inhibition [7]: 28%
